Experimental data collected from several papers.
Compare with care: the assays were run in different laboratories.
Target: Serine/threonine-protein kinase DCLK2 (DCLK2, Homo sapiens, UniProt Q8N568)
Residues used in one study (Q8N568 1-766): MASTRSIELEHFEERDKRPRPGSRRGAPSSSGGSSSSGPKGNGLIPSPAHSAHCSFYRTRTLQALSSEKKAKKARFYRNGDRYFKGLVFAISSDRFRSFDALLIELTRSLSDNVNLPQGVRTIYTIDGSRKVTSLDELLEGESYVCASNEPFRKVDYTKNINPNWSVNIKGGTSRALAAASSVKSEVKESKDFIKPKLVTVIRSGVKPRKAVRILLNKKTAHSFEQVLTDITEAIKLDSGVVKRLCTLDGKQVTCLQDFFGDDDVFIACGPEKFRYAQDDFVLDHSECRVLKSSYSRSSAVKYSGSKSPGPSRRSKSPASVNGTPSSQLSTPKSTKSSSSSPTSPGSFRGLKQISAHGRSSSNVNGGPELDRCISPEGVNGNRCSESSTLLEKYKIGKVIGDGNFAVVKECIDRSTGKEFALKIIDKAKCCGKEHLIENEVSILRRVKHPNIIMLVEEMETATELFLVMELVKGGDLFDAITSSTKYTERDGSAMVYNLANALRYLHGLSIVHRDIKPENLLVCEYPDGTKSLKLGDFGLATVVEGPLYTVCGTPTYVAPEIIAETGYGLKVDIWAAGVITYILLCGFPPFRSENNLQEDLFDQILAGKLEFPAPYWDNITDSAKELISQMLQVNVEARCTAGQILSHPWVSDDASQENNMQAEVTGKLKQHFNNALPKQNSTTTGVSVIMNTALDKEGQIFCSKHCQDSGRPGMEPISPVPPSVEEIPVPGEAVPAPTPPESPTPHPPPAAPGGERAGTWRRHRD

| SMILES | effect on | action | technique | concentration | measurement | result |
| --- | --- | --- | --- | --- | --- | --- |
| Cn1cncc1[C@@](O)(COc1ccc(C#N)cc1-c1ccc(OC(F)(F)F)cc1)c1ccc(C#N)cc1 | cell-free assay | – | competition with immobilised ligand | 1 µM | remaining binding | 100% |
| COc1ncccc1-c1cnn2ccc(N3CCN(C(=O)OC(C)C)CC3)nc12 | binding | – | competition with immobilised ligand | 1 µM | remaining binding | 100% |
| Cn1cc(-c2cc(F)cc(N3CCn4c(cc5c4CCCC5)C3=O)c2CO)cc(Nc2ccc(N3CCN(C4COC4)CC3)cn2)c1=O | enzyme activity | inhibitor | – | 0.1 µM | inhibition | 10% |
| Nc1ncc(-c2nc(N3CCOCC3)nc(N3CCOCC3)n2)c(C(F)F)n1 | binding | – | competition with immobilised ligand | 10 µM | remaining binding | 86% |
| Cn1cc(-c2cccc(N3CCc4c(sc5c4CC(C)(C)C5)C3=O)c2CO)cc(Nc2ccncn2)c1=O | enzyme activity | inhibitor | – | 1 µM | inhibition | 3% |
| N#CC1(c2ccccn2)CCN(Cc2cc(C(=O)O)c(=O)n3ccccc23)CC1 | cell-free assay | – | competition with immobilised ligand | 1 µM | remaining binding | 100% |
| O=c1[nH]c2ccccc2n1C1CCN(Cc2ccc(-c3[nH]c4cc5ncnc5cc4nc3-c3ccccc3)cc2)CC1 | cell-free assay | – | – | 0.5 µM | remaining signal | 107% |
| Cc1nn(C)cc1-c1nc2c(N3CCN(Cc4ccc(Cl)cc4)CC3)c(Cl)cnc2[nH]1 | binding | – | competition with immobilised ligand | 1 µM | remaining binding | 100% |
| COc1cc(Nc2ncc(F)c(Nc3ccc4c(n3)NC(=O)C(C)(C)O4)n2)cc(OC)c1OC | binding | – | competition with immobilised ligand | 10 µM | inhibition | 36% |
| CC(C)(C)c1cc(C=C(C#N)C#N)cc(Br)c1O | enzyme activity | inhibitor | – | 0.5 µM | remaining activity | 109% |
